The source made the active and inactive calls. The rule behind the calls is not given here.

Data set [1] addresses RAC-gamma serine/threonine-protein kinase (Homo sapiens, UniProt Q9Y243). Kind of data set: Inhibition of AKT3.
For data set [2], the system named is Rattus norvegicus. The experiment in a line: Antihypertensive activity in rat assessed as reduction of DOCA salt-induced blood pressure at 1 mg/kg, po after 2 hrs. The format is functional.
For data set [3], the system named is Rattus norvegicus. Kind of data set: Antihypertensive activity in spontaneously hypertensive rat assessed as reduction of blood pressure at 1 mg/kg, po after 2 hrs. It counts as functional.
Data set [4] deals with T1, Inhibitor of nuclear factor kappa-B kinase subunit beta (Homo sapiens, UniProt O14920).
T1 sequence (O14920 whole entry): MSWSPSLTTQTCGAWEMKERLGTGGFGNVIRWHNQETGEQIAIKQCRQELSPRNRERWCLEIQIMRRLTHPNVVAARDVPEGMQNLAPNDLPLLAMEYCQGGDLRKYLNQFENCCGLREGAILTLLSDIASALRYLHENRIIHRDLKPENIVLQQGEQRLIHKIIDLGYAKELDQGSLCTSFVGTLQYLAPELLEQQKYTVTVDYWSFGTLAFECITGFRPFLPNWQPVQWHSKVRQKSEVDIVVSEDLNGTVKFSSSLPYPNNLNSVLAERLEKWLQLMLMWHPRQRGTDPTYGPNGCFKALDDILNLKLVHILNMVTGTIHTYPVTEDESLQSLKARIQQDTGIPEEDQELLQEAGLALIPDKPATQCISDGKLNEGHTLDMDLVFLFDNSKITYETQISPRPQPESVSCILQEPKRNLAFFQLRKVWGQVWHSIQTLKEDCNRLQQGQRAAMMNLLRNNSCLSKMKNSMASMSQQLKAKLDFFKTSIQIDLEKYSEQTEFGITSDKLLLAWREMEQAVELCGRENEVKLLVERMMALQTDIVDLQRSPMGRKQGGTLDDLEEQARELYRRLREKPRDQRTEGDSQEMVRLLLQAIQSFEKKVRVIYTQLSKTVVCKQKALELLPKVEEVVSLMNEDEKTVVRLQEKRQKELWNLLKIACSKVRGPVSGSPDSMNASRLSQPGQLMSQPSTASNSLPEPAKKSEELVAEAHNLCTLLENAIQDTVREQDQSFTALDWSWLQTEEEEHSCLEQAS
The experiment in a line: Inhibition of IKK2.

The target of data set [5] is Mitogen-activated protein kinase 10 (Homo sapiens, UniProt P53779). Kind of data set: Inhibition of JNK3.
Mitogen-activated protein kinase 10, sequence (P53779 whole entry): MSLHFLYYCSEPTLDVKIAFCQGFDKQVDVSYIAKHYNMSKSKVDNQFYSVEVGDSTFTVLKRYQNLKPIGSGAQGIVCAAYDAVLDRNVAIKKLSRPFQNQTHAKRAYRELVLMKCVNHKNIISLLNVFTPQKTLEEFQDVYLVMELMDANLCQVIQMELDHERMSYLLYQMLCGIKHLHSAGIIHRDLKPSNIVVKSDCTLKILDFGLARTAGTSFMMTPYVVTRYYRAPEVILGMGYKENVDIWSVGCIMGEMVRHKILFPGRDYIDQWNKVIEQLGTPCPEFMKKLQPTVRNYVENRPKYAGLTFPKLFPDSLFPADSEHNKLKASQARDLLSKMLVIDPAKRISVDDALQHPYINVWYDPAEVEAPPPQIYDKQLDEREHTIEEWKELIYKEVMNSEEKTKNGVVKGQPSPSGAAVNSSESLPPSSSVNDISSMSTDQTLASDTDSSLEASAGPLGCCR
Data set [6] has as its system Rattus norvegicus. Kind of data set: Cardiovascular activity in spontaneously hypertensive rat assessed as increase in heart rate at 0.3 to 3 mg/kg, po. The format is ADME, organism-based. The arrangement: dose 0.3-3 mg/kg, route oral. Particulars: in vivo. Put shortly:
(§1)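 Compound given by oral gavage: 0.3, 1 and 3 mg/kg to spontaneously hypertensive rats, and 1 mg/kg to DOCA salt-treated hypertensive rats. A vehicle group was run alongside. Heart rate and blood pressure were recorded from immediately after dosing as 10-s averages every 5 min. There were 4-6 animals per dose (5 per group in the legend), and the change was taken from each group's baseline.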

Data set [7] deals with Glycogen synthase kinase-3 alpha (Homo sapiens, UniProt P49840). Kind of data set: Inhibition of GSK3alpha.
Glycogen synthase kinase-3 alpha, sequence (P49840 whole entry): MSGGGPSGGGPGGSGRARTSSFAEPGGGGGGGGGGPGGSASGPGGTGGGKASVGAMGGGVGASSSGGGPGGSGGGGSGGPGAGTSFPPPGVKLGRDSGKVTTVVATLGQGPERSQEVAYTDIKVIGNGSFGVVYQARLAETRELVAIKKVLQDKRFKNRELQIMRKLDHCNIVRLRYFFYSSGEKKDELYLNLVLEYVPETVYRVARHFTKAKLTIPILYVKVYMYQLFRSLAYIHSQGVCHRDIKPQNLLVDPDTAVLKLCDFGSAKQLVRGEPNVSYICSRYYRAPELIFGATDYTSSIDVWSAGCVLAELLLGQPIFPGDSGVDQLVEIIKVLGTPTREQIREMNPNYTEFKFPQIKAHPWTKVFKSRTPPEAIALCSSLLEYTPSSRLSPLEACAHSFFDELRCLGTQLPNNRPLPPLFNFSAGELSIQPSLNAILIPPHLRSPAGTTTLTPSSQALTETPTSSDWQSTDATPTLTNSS
For data set [8], the target named is RAC-beta serine/threonine-protein kinase (Homo sapiens, UniProt P31751). Kind of data set: Inhibition of AKT2.
Data set [9] concerns the target Serine/threonine-protein kinase PLK1 (Homo sapiens, UniProt P53350). Kind of data set: Inhibition of PLK.
Data set [10] deals with Rattus norvegicus. Kind of data set: Antihypertensive activity in normotensive Sprague-Dawley rat assessed as reduction of blood pressure at 1 mg/kg, po after 2 hrs. The format is functional.
Data set [11] has as its target Cyclin-dependent kinase 2 (Homo sapiens, UniProt P24941). The experiment in a line: Inhibition of CDK2.
For data set [12], the target named is RAC-alpha serine/threonine-protein kinase (Homo sapiens, UniProt P31749). The experiment in a line: Inhibition of AKT1.
RAC-alpha serine/threonine-protein kinase, sequence (P31749 whole entry): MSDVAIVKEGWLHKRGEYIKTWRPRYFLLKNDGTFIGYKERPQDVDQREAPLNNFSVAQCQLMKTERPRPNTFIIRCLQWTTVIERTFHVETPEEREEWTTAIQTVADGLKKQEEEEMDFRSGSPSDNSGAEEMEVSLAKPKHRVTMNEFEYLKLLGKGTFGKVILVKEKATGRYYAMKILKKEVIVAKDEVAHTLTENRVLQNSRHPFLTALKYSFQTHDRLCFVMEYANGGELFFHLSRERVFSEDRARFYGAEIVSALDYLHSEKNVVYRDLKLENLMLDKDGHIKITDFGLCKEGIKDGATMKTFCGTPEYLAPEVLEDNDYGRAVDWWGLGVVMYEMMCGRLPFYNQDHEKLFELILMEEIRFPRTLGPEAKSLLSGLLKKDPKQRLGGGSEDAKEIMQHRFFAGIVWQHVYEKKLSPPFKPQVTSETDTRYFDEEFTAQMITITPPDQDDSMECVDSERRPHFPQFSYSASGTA
For data set [13], the target named is Ribosomal protein S6 kinase alpha-1 (Homo sapiens, UniProt Q15418). Kind of data set: Inhibition of RSK1.
Ribosomal protein S6 kinase alpha-1, sequence (Q15418 whole entry): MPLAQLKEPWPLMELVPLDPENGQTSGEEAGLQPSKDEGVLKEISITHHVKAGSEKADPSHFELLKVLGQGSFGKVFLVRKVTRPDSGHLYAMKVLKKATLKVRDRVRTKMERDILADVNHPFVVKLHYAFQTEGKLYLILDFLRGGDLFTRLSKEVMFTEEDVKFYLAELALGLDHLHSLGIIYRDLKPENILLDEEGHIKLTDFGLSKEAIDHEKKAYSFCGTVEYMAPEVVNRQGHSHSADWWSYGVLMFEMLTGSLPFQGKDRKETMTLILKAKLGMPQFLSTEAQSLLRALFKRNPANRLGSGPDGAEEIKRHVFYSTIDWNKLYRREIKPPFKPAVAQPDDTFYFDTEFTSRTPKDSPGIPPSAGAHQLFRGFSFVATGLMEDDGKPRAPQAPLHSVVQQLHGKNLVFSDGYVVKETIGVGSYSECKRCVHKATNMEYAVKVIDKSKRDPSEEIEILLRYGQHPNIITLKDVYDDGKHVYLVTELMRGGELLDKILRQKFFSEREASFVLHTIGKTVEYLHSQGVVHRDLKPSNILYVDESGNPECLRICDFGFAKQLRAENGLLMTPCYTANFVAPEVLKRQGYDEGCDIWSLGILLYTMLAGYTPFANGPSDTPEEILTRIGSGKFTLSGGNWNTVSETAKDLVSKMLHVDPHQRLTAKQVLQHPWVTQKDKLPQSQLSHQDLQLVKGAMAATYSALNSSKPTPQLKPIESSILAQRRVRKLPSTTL
Data set [14] concerns Rattus norvegicus. The experiment in a line: Cardiovascular activity in DOCA salt treated rat assessed as increase in heart rate at 1 mg/kg, po. It counts as ADME, organism-based. The arrangement: dose 1 mg/kg, route oral. The following applies: in vivo. The procedure, abridged: as §1
The test system of a further data set is Aorta. The experiment in a line: Vasodilatory activity in Sprague-Dawley rat aorta assessed as reversal of KCl/phenylephrine-induced muscle contraction. It counts as functional, tissue-based.
The target of data set [15] is Rho-associated protein kinase 1 (Homo sapiens, UniProt Q13464). Kind of data set: Inhibition of human recombinant N-terminal his-tagged ROCK1 (3-543) expressed in baculovirus infected Sf9 cells using Biotin-Ahx-AKRRLSSLRA-CONH2 substrate and [gamma-33P]ATP after 90 mins by scintillation proximity assay. (In general: SPA uses beads or plates that emit light when radiolabelled molecules are held near them.)
Rho-associated protein kinase 1, sequence (Q13464 whole entry): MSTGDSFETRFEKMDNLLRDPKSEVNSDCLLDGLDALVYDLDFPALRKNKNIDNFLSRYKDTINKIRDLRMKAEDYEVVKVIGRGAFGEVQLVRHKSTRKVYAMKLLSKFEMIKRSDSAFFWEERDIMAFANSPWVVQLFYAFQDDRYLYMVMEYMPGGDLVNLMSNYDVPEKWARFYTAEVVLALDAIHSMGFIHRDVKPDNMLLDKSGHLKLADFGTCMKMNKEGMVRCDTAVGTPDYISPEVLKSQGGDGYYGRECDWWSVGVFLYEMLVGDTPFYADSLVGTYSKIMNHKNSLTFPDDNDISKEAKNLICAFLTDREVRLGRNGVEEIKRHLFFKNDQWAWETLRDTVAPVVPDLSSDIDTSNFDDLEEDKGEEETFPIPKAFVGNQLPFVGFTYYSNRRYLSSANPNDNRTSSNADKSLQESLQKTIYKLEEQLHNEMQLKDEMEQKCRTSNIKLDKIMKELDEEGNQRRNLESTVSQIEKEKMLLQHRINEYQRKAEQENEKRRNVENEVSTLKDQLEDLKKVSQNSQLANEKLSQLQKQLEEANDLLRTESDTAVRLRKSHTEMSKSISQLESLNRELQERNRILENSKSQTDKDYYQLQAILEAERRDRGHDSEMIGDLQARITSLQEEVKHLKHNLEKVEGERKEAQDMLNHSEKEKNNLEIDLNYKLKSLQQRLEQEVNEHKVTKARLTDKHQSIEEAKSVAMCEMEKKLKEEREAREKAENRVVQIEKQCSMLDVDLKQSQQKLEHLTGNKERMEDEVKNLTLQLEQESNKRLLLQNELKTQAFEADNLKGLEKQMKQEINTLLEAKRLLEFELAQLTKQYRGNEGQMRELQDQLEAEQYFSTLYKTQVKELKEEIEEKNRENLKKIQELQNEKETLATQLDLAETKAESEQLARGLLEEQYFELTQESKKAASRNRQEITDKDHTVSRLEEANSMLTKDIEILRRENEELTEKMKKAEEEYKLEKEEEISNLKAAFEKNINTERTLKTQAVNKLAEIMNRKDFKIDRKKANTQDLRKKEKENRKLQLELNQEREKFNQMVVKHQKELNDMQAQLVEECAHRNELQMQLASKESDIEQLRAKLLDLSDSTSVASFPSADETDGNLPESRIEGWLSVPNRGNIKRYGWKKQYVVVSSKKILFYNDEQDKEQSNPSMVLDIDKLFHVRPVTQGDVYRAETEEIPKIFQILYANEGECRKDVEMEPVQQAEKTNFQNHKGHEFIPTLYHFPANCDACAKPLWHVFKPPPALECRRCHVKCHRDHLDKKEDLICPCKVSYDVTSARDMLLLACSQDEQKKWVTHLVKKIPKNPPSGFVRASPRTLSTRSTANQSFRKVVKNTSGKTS

In data set [16] the test system is primary macrophages (Homo sapiens). The experiment in a line: Antiinflammatory activity in human primary monocyte-derived macrophages assessed as inhibition of LPS-induced IL-6 mRNA expression at 10 uM treated 30 mins before LPS stimulation measured after 18 hrs by Northern blotting.
Data set [17] deals with Rho-associated protein kinase 2 (Homo sapiens, UniProt O75116). The experiment in a line: Inhibition of human ROCK2.
For data set [18], the target named is Ribosomal protein S6 kinase alpha-5 (Homo sapiens, UniProt O75582). The experiment in a line: Inhibition of MSK1.

Serine/threonine-protein kinase PLK1, sequence (P53350 whole entry): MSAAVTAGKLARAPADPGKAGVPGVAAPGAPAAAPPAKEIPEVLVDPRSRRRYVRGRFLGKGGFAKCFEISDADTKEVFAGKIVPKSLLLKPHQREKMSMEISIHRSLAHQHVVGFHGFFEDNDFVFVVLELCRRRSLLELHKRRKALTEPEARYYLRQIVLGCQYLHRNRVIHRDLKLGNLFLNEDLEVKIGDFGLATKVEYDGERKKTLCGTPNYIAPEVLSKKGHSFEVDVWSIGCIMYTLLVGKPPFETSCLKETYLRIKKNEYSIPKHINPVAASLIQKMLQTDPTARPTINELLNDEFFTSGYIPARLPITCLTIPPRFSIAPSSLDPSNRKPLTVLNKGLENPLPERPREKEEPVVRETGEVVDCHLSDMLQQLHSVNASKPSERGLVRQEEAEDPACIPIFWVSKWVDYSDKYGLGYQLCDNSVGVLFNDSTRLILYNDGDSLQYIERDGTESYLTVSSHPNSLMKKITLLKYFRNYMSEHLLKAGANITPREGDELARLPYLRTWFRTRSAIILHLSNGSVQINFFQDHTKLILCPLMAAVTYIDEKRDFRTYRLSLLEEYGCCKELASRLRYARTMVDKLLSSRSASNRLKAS
RAC-gamma serine/threonine-protein kinase, sequence (Q9Y243 whole entry): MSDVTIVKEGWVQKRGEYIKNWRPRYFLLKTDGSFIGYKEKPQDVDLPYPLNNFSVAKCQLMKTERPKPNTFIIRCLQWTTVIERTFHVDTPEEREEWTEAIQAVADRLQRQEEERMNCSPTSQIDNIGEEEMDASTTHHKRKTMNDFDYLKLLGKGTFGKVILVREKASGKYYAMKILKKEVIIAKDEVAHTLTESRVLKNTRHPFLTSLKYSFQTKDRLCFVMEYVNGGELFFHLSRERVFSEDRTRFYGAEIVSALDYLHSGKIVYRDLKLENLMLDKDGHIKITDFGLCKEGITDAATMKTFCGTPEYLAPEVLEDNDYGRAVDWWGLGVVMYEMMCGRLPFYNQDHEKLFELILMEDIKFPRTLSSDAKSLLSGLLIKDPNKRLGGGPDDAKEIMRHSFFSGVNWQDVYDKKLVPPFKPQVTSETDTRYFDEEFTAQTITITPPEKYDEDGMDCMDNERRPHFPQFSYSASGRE

Take `CCn1c(-c2nonc2N)nc2cncc(C(=O)N3CC[C@H](N)C3)c21`: the IC50 was 1290 nM in [1]; more than 10000 nM in data set [4]; more than 10000 nM in data set [5]; 9100 nM in data set [7]; 1950 nM in data set [8]; more than 10000 nM in data set [9]. Moreover, the figures for the IC50 in [11], in [12] and in [13] were 7000 nM, 324 nM and 35 nM, respectively. For the same molecule, the Activity in the data set on Rattus norvegicus [2] was 40 mmHg; in the data set with Rattus norvegicus [3], 40 mmHg; in the data set with Rattus norvegicus [6] it was “Dose-dependent effect”; in the data set with Rattus norvegicus [10], 12 mmHg; in the data set on Rattus norvegicus [14], “Toxic”.

For the molecule `C[C@@H](N)[C@H]1CC[C@H](C(=O)Nc2ccncc2)CC1` [Y-27632], in the data set on Aorta, the IC50 was 1400 nM. The Activity entry in the data set on Rattus norvegicus [6] is given as “Dose-dependent effect”.

Consider `CCn1c(-c2nonc2N)nc2cnccc21`, for which the IC50 in data set [15] and in data set [17] was less than 10 nM throughout. The inhibition result in [16] is “Active”.

As for `CCn1c(-c2nonc2N)nc2cncc(-c3ccc(CN)cc3)c21`, the IC50 in [15] and in data set [17] was less than 10 nM each time. In addition, the inhibition result in [16] was “Active”.

Turning to `CCn1c(-c2nonc2N)nc2cnc(Oc3cccc(NC(=O)c4ccc(OCCN5CCOCC5)cc4)c3)cc21` [GSK-269962A], the IC50 was 1510 nM in [1]; more than 10000 nM in data set [4]; more than 10000 nM in [5]; 1260 nM in [7]; more than 10000 nM in [9]; 3500 nM in [11]. The IC50 turned out to be 955 nM in data set [12], 132 nM in data set [13] and 49 nM in [18]. Moreover, in the data set with Rattus norvegicus [6], the Activity result is recorded as “Dose-dependent effect”.

In general, IC50 refers to the concentration needed to halve the response being measured.

For the origin of these results see ChEMBL document CHEMBL1955726, “Novel Rho kinase inhibitors with anti-inflammatory and vasodilatory activities” (J Pharmacol Exp Ther, 2007).
